Experimental data: ChEMBL document CHEMBL4422626, “Optimization of novel benzofuro[3,2-b]pyridin-2(1H)-one derivatives as dual inhibitors of BTK and PI3Kδ” (Eur J Med Chem, 2019)
Activity calls are given as the source filed them. The rule behind the calls is not given here.

Legend:
[1] = biological target: T1, Tyrosine-protein kinase BTK (Homo sapiens, UniProt Q06187); test: Inhibition of BTK (unknown origin) by ADP-gloassay
[2] = biological target: T2, Phosphatidylinositol 4,5-bisphosphate 3-kinase catalytic subunit delta isoform (Homo sapiens) (UniProt O00329); test: Inhibition of PI3Kdelta (unknown origin) at 200 nM by ADP-gloassay relative to control
T2 sequence (whole entry): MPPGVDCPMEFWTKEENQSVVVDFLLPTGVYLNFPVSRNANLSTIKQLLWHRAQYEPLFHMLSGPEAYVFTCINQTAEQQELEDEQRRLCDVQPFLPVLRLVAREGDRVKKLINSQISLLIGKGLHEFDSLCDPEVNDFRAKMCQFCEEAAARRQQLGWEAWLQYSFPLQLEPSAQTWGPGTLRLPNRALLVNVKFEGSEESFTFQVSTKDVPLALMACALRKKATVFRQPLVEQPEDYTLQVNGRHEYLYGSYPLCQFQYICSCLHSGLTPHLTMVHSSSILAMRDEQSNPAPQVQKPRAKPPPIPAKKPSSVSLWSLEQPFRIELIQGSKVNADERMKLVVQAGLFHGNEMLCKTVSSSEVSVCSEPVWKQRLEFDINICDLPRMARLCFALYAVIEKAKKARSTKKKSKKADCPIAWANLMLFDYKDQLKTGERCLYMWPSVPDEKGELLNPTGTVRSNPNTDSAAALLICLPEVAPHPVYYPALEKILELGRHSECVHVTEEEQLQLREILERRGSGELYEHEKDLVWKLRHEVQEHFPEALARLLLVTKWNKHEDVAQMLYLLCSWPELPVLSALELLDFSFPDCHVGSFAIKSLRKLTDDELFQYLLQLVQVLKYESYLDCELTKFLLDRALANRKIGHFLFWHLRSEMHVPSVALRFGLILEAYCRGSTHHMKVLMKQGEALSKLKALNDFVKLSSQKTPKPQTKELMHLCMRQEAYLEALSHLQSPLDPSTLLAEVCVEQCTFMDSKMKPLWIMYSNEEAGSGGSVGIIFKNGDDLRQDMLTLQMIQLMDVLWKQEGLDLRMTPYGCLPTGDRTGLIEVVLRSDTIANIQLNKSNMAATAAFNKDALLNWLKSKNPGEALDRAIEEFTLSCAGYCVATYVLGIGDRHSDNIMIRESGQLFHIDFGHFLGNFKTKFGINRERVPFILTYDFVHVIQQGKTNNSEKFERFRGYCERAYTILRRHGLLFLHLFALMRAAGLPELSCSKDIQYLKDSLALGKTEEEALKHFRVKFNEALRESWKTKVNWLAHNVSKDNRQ
Outline: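 PI3Kδ was tested with the PI3K-Glo Class I Profiling Kit and a luminescence read-out, following the manufacturer's protocol. Each compound was tested at a single concentration of 200 nM and expressed as percent inhibition versus control.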

[3] = test system: Raji; test: Antiproliferative activity against human Raji cells after 48 hrs by CCK8 assay; assay type: functional, cell-based
Outline: (§1)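 Raji and Ramos cells grown in RPMI1640 or IMDM with 10% FBS, 37 °C, 5% CO2. Seeded at 3000-5000 cells/well and left 12-24 h before dosing. Several compound concentrations given for 48 h. CCK-8 then added for 4 h and OD read at 450 nm. IC50 is the concentration giving 50% cell death versus control, calculated from inhibition ratios.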

[4] = biological target: T1, Tyrosine-protein kinase BTK; details: at 200 nM
[5] = biological target: T3, Phosphatidylinositol 4,5-bisphosphate 3-kinase catalytic subunit delta isoform (Homo sapiens, UniProt O00329); test: Inhibition of PI3Kdelta (unknown origin) by ADP-gloassay
T3 sequence (O00329 whole entry): T2 sequence (whole entry)
Outline: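 PI3K isoform activity was measured with the PI3K-Glo Class I Profiling Kit, a luminescent ADP-Glo-type read-out, following the manufacturer's protocol.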

[6] = test system: Ramos; test: Antiproliferative activity against human Ramos cells after 48 hrs by CCK8 assay; assay type: functional, cell-based; outline: as §1
[7] = biological target: Phosphatidylinositol 4,5-bisphosphate 3-kinase catalytic subunit alpha isoform (Homo sapiens, UniProt P42336); test: Inhibition of PI3Kalpha (unknown origin) by ADP-gloassay
Outline: (§2)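 PI3K isoform activity was measured with the PI3K-Glo Class I Profiling Kit, a luminescent ADP-Glo-type read-out, following the manufacturer's protocol. Compounds were tested over 1 nM–5 μM to give IC50 values.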

[8] = biological target: Phosphatidylinositol 4,5-bisphosphate 3-kinase catalytic subunit beta isoform (Homo sapiens, UniProt P42338); test: Inhibition of PI3Kbeta (unknown origin) by ADP-gloassay; outline: as §2
[9] = biological target: Phosphatidylinositol 4,5-bisphosphate 3-kinase catalytic subunit gamma isoform (Homo sapiens, UniProt P48736); test: Inhibition of PI3Kgamma (unknown origin) by ADP-gloassay; outline: as §2
[10] = biological target: Serine/threonine-protein kinase mTOR (Homo sapiens, UniProt P42345); test: Inhibition of mTOR (unknown origin) by ADP-gloassay
[11] = biological target: T2, Phosphatidylinositol 4,5-bisphosphate 3-kinase catalytic subunit delta isoform (Homo sapiens); test: Inhibition of PI3Kdelta in human Ramos cells assessed as reduction in Akt phosphorylation at Ser473 residues at 0.25 to 4 uM after 4 hrs by Western blot analysis; assay type: cell-based
Outline: (§3)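 Cells were treated with compound for 4 h, then stimulated or not with anti-human IgM F(ab')2. They were lysed in Tris-Cl pH 6.8/4% SDS/glycerol/β-mercaptoethanol buffer on ice and protein was quantified by BCA. Equal protein was run on 12% SDS-PAGE and transferred to PVDF. Blots were probed with specific primary antibodies overnight at 4 °C and HRP secondaries 1 h at 37 °C, with ECL detection.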

[12] = biological target: T2, Phosphatidylinositol 4,5-bisphosphate 3-kinase catalytic subunit delta isoform (Homo sapiens); test: Inhibition of PI3Kdelta in human Ramos cells assessed as reduction in mTOR phosphorylation at Ser2481 residues at 0.25 to 4 uM after 4 hrs by Western blot analysis; assay type: cell-based; outline: as §3
[13] = test system: Ramos; test: Induction of apoptosis in human Ramos cells assessed as early apoptotic cells at 5 uM after 48 hrs by Annexin-V-FITC/propidium iodide staining based flow cytometric analysis (reference value: 1.08%); assay type: functional
[14] = test system: Ramos; test: Induction of apoptosis in human Ramos cells assessed as late apoptotic cells at 5 uM after 48 hrs by Annexin-V-FITC/propidium iodide staining based flow cytometric analysis (reference value: 0.98%); assay type: functional
[15] = test system: Ramos; test: Induction of apoptosis in human Ramos cells assessed as necrotic cells at 5 uM after 48 hrs by Annexin-V-FITC/propidium iodide staining based flow cytometric analysis (reference value: 1.11%); assay type: functional
[16] = test system: Ramos; test: Induction of apoptosis in human Ramos cells assessed as viable cells at 5 uM after 48 hrs by Annexin-V-FITC/propidium iodide staining based flow cytometric analysis (reference value: 96.83%); assay type: functional; details: read-out: Activity
[17] = test system: Ramos; test: Cell cycle arrest in human Ramos cells assessed as accumulation at G0/G1 phase at 5 uM after 48 hrs by propidium iodide staining based flow cytometric analysis (reference value: 24.65%); assay type: functional
[18] = test system: Ramos; test: Cell cycle arrest in human Ramos cells assessed as accumulation at S phase at 5 uM after 48 hrs by propidium iodide staining based flow cytometric analysis (reference value: 71.08%); assay type: functional
[19] = test system: Ramos; test: Cell cycle arrest in human Ramos cells assessed as accumulation at G2/M phase at 5 uM after 48 hrs by propidium iodide staining based flow cytometric analysis (reference value: 4.26%); assay type: functional
[20] = test system: Ramos; test: Cell cycle arrest in human Ramos cells assessed as accumulation at apoptotic phase at 5 uM after 48 hrs by propidium iodide staining based flow cytometric analysis (reference value: 5.03%); assay type: functional
[21] = biological target: T2, Phosphatidylinositol 4,5-bisphosphate 3-kinase catalytic subunit delta isoform (Homo sapiens); test: Inhibition of PI3Kdelta in human Ramos cells assessed as reduction in Akt phosphorylation at Ser473 residues at 0.25 to 1 uM after 4 hrs by Western blot analysis; assay type: cell-based
Outline: (§4)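 Ramos cells pretreated with compound for 4 h, then stimulated or not with anti-human IgM F(ab')2. Cells were washed in PBS and lysed on ice for 0.5 h in Tris-Cl pH 6.8/SDS/glycerol/β-mercaptoethanol/PMSF/NaF/DTT buffer, then heated. Protein was quantified by BCA, with equal amounts run on 12% SDS-PAGE and semi-dry blotted to PVDF. Primary antibodies overnight at 4 °C, HRP secondary 1 h at 37 °C, ECL detection on film.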

[22] = biological target: T2, Phosphatidylinositol 4,5-bisphosphate 3-kinase catalytic subunit delta isoform (Homo sapiens); test: Inhibition of PI3Kdelta in human Ramos cells assessed as reduction in mTOR phosphorylation at Ser2481 residues at 0.25 to 1 uM after 4 hrs by Western blot analysis; assay type: cell-based; outline: as §4
[23] = test system: Raji; test: Antiproliferative activity against human Raji cells at 5 uM up to 24 hrs by CCK8 assay; assay type: functional, cell-based
Outline: (§5)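 Raji (Burkitt lymphoma) cells in RPMI1640 or IMDM with 10% FBS, 37 °C, 5% CO2; seeded 3000-5000 cells/well, preincubated 12-24 h, then exposed to compound. Cells collected at different times and viability read by CCK-8 (4 h incubation, OD 450 nm).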

[24] = test system: Raji; test: Antiproliferative activity against human Raji cells at 5 uM after 24 hrs by CCK8 assay; assay type: functional, cell-based; outline: as §5

T1 sequence (Q06187 whole entry, canonical isoform): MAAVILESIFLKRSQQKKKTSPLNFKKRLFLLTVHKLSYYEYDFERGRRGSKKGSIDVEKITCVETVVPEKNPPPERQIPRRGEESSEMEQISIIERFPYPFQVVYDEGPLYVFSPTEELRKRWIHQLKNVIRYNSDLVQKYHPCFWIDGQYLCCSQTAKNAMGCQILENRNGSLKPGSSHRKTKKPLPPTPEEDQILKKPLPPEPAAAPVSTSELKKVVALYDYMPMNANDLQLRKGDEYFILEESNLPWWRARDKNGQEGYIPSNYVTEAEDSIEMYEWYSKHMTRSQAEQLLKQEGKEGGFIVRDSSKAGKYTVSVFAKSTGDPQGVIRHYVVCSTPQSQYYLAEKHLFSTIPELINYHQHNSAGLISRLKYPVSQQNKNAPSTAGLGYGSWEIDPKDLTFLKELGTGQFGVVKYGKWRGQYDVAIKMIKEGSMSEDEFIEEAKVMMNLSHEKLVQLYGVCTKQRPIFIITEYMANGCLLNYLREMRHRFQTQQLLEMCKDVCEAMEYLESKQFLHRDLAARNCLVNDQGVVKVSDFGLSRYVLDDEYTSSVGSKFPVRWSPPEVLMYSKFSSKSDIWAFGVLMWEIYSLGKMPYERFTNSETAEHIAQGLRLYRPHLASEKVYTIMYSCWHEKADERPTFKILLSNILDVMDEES
Phosphatidylinositol 4,5-bisphosphate 3-kinase catalytic subunit alpha isoform, sequence (P42336 whole entry, canonical isoform): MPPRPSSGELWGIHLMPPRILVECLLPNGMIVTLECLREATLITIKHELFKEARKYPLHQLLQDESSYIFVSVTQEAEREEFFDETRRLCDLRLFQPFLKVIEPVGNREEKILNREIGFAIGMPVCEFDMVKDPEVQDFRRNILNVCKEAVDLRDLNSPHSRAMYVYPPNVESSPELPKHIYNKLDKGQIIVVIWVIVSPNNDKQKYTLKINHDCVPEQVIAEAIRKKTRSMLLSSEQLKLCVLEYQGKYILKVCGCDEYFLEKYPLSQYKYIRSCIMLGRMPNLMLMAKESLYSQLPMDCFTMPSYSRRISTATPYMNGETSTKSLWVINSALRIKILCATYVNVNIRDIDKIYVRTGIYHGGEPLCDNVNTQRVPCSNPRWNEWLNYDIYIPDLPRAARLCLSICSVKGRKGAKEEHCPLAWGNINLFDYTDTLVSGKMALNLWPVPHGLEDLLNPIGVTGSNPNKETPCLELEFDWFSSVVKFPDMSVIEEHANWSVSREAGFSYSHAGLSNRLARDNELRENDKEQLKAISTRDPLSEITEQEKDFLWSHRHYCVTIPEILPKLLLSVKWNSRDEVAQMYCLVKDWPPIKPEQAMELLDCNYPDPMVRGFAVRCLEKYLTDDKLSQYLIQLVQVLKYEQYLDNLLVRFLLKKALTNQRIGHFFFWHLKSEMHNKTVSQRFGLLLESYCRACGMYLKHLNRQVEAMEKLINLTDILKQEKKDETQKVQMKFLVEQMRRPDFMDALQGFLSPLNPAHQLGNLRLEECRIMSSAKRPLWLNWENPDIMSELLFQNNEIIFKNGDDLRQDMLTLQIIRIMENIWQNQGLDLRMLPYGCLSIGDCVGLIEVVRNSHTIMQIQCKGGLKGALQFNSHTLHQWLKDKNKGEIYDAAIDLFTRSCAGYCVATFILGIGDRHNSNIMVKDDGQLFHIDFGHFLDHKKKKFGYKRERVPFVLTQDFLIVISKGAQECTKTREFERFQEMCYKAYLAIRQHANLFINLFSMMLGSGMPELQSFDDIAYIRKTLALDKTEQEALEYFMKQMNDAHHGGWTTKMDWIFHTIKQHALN
Phosphatidylinositol 4,5-bisphosphate 3-kinase catalytic subunit beta isoform, sequence (P42338 whole entry, canonical isoform): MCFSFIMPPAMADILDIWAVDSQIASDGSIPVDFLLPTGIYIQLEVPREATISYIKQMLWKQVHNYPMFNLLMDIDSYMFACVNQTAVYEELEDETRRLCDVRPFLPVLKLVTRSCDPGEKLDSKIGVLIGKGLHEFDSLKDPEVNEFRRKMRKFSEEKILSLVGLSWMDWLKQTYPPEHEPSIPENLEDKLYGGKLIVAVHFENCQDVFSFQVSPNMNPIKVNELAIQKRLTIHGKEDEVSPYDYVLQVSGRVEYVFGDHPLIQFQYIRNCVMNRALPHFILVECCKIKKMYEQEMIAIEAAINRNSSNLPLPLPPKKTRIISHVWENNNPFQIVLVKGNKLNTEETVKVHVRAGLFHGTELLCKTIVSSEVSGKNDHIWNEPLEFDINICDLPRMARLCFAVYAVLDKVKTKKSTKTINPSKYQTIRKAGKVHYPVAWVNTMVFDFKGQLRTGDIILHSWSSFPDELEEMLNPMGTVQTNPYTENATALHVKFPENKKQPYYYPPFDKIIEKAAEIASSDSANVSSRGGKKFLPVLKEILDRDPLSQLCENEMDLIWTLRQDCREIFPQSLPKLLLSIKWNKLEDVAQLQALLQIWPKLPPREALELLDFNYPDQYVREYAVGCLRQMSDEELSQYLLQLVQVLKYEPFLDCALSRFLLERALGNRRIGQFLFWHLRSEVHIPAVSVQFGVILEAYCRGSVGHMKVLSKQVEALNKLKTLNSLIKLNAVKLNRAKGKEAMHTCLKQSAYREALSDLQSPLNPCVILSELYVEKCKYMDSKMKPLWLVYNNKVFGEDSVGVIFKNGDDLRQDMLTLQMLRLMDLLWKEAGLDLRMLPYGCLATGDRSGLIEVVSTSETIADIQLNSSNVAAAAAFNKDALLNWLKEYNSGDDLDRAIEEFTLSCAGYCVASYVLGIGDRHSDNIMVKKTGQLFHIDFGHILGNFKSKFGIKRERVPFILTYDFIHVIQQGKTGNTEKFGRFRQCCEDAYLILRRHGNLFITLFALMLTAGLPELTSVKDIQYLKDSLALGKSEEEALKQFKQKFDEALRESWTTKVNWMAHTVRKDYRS
Phosphatidylinositol 4,5-bisphosphate 3-kinase catalytic subunit gamma isoform, sequence (P48736 whole entry, canonical isoform): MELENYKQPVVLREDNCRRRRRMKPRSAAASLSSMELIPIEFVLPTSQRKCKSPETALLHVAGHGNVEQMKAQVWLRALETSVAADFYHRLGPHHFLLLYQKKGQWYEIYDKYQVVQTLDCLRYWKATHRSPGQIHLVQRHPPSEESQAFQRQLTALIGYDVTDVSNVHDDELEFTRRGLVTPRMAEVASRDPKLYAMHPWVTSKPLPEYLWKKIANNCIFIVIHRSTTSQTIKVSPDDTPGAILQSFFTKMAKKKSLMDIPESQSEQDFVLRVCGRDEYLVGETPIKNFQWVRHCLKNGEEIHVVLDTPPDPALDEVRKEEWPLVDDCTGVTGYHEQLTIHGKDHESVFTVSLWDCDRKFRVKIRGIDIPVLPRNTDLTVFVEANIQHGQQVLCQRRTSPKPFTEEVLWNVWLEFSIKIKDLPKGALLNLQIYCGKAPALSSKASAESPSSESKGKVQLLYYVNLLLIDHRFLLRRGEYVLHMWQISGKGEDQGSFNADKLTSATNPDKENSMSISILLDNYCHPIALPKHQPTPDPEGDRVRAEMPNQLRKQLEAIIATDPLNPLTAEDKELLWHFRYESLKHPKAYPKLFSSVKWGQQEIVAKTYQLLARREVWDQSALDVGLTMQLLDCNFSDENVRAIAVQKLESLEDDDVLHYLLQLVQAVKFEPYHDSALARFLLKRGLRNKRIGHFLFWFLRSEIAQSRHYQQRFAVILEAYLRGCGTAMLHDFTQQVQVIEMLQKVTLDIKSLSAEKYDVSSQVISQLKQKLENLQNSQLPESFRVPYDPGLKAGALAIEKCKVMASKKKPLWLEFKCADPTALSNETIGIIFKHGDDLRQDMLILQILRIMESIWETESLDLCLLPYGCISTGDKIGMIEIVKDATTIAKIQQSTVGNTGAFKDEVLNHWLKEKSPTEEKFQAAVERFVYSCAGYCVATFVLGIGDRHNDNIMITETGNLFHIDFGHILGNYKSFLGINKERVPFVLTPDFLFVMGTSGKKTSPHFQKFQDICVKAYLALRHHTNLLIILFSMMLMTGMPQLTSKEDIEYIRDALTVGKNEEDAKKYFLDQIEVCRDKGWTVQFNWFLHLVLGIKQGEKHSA

Structure (SMILES) | IC50 [1] [µM] | inhibition [2] | IC50 [3] [µM] | inhibition [4] [%] | IC50 [6] [µM] | also measured
CN(C)CC(=O)Nc1ccc(-n2c(=O)ccc3oc4ccc(-c5ccc(O)cc5)cc4c32)cc1 | 0.15 | inactive | 1.8 | 51.7 | – | –
C=CC(=O)Nc1ccc(-n2c(=O)ccc3oc4ccc(-c5ccc(F)nc5)cc4c32)cc1 | – | 31.7% | 7.3 | 32.1 | 1.65 | IC50 [5]: 1.27 µM
CN(C)CC(=O)Nc1ccc(-n2c(=O)ccc3oc4ccc(C5CCNCC5)cc4c32)cc1 | – | inactive | 2.4 | 33.1 | – | –
COc1ccc(-c2cnc3oc4ccc(=O)n(-c5ccc(NC(=O)CN6CCCCC6)cc5)c4c3c2)cn1 | 0.125 | inactive | > 40 | 55 | – | –
C=CC(=O)Nc1cccc(-n2c(=O)ccc3oc4ccc(-c5ccc(OC)nc5)cc4c32)c1 | 0.08 | 11.3% | 2.4 | 67.3 | 1.3 | –
C=CC(=O)Nc1cccc(-n2c(=O)ccc3oc4ccc(-c5cccnc5)cc4c32)c1 | 0.074 | 58.1% | 2.1 | 86.8 | 2.65 | IC50 [5]: 0.17 µM; IC50 [7]: 0.855 µM; IC50 [8]: 2.82 µM; IC50 [9]: 2.18 µM; IC50 [10]: > 10 µM; inhibition [11]: Active; inhibition [12]: Active; Activity [13]: 37.62%; Activity [14]: 52.16%; Activity [15]: 0.67%; viability at 5 µM [16]: 9.55%; Activity [17]: 60.8%; Activity [18]: 34.56%; Activity [19]: 4.64%; Activity [20]: 55.36%
C=CC(=O)Nc1ccc(-n2c(=O)ccc3oc4ncc(-c5cccnc5)cc4c32)cc1 | – | 34.2% | 7.4 | 38.7 | 1.33 | IC50 [5]: 1 µM
COc1ccc(-c2cnc3oc4ccc(=O)n(-c5ccc(NC(=O)CN(C)C)cc5)c4c3c2)cn1 | 0.15 | inactive | > 40 | 58.8 | – | –
C=CC(=O)Nc1cccc(-n2c(=O)ccc3oc4ccc(-c5ccc(F)nc5)cc4c32)c1 | – | 34% | 2.2 | – | 1.86 | IC50 [5]: 0.92 µM
Cn1c(=O)n(-c2ccc(C(C)(C)C#N)cc2)c2c3cc(-c4cnc5ccccc5c4)ccc3ncc21 [DACTOLISIB] | – | – | 0.22 | – | 0.0068 | Activity [13]: 53.54%; Activity [14]: 40.03%; Activity [15]: 0.64%; viability at 5 µM [16]: 5.78%; Activity [17]: 59.66%; Activity [18]: 35.34%; Activity [19]: 5%; inhibition [21]: Active; inhibition [22]: Active; Activity [20]: 58.92%
CN(C)CC(=O)Nc1ccc(-n2c(=O)ccc3oc4ccc(-c5cccc6[nH]ccc56)cc4c32)cc1 | – | inactive | 18.8 | 47.2 | – | –
CN(C)CC(=O)Nc1ccc(-n2c(=O)ccc3oc4ccc(C5CCN(C(=O)OC(C)(C)C)CC5)cc4c32)cc1 | – | inactive | 7 | 49.2 | – | –
CN(C)CC(=O)Nc1ccc(-n2c(=O)ccc3oc4ccc(-c5cccnc5)cc4c32)cc1 | 0.05 | inactive | 7.1 | 63.4 | 3.43 | –
COc1ccc(-c2cnc3oc4ccc(=O)n(-c5ccc(NC(=O)CN6CCNCC6)cc5)c4c3c2)cn1 | – | inactive | 33.7 | 32 | – | –
C=CC(=O)N1CCC[C@@H](n2nc(-c3ccc(Oc4ccccc4)cc3)c3c(N)ncnc32)C1 [IBRUTINIB] | – | – | – | – | 5.8 | Activity [23]: inactive; Activity [24]: Active; Activity [13]: 5.12%; Activity [14]: 2.71%; Activity [15]: 0.37%; viability at 5 µM [16]: 91.8%; Activity [17]: 30.5%; Activity [18]: 65.18%; Activity [19]: 4.26%; Activity [20]: 4.33%
